One molecule from ChEMBL document CHEMBL1137803, “A novel anti-HIV macrocyclic peptide from Palicourea condensata” (J Nat Prod, 2001) can be followed below.

In one assay the test system is CEM-SS. Description: Cytotoxicity against human CEM-SS cells by XTT assay. The class given is cell-based. (Tetrazolium dyes change colour on reduction, which living cells bring about.)
Assay [1] relates to Human immunodeficiency virus 1. The assay can be described thus: Antiviral activity against HIV1 RF infected in human CEM-SS cells assessed as inhibition of virus induced cytopathic effect by XTT assay. Type of assay: functional, organism-based. Particulars: Human immunodeficiency virus 1, RF. The method in brief:
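HIV-1RF infection of CEM-SS, a human T-lymphoblastoid cell line, in vitro; inhibition of virus-induced cytopathic effects read out and reported as EC50 in µM.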
On the technique in general: Damage to the host cells serves as the signal in cytopathic effect assays.

Structures are written as SMILES. Where a SMILES comes first, the peptide text is derived from it. Bridges are numbered along the chain shown (N, C = ends).

For orientation: IC50 means the midpoint of a concentration-inhibition curve. A lower IC50 goes with greater potency in that assay. By EC50 is commonly meant the concentration giving half of the maximal effect. `CC[C@H](C)[C@@H]1NC(=O)[C@H](C(C)C)NC(=O)[C@H](CCCNC(=N)N)NC(=O)[C@@H]2CSSC[C@@H]3NC(=O)[C@H]([C@@H](C)O)NC(=O)[C@@H]4CSSC[C@H](NC(=O)[C@H](Cc5ccccc5)NC(=O)[C@H]([C@@H](C)O)NC(=O)[C@@H]5CCCN5C(=O)[C@H](CC(=O)O)NC(=O)CNC(=O)[C@H](CC(N)=O)NC(=O)[C@H](CCCNC(=N)N)NC(=O)[C@H](CCCCN)NC(=O)[C@H](CSSC[C@H](NC(=O)[C@H](C(C)C)NC(=O)[C@@H]5CCCN5C1=O)C(=O)N[C@@H]([C@@H](C)O)C(=O)N[C@@H](Cc1ccc(O)cc1)C(=O)N[C@@H](CO)C(=O)N[C@@H](C)C(=O)N[C@@H](C)C(=O)N[C@@H](CC(C)C)C(=O)NCC(=O)N4)NC(=O)[C@H](CC(C)C)NC(=O)CNC(=O)[C@H](CC(=O)O)NC(=O)[C@H](CO)NC(=O)[C@H](CCCNC(=N)N)NC(=O)[C@H](CC(=O)O)NC(=O)[C@H](CC(=O)O)NC3=O)C(=O)NCC(=O)N[C@@H](CCC(=O)O)C(=O)N[C@@H]([C@@H](C)O)C(=O)N2` [PALICOUREIN] (cyclo(AALGCTCDDRSDGLCKRNGDPTFCGETCRVIPVCTYS); disulfide 5-24, 7-28, 15-34) yielded an IC50 in the assay with CEM-SS of 1500 nM. Further, the EC50 in assay [1] amounted to 100 nM.
